Screening results as filed in PubChem.
MC4R antag cAMP: blocks human MC4R cAMP signaling | inhibition, % at 6.5 µM | actives 0.48% (n = 360,000) | AID 540295 | MC4R-expressing cells, MTII-stimulated cAMP, LANCE TR-FRET;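 active = inhibition above its plate's cutoff, the mean of tested wells on that plate plus 3 SD, cut at about 29% in these data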;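 note: 0% = Melanotan II alone and 100% = Melanotan II plus saturating MCL0020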
Target sequence (P32245 whole entry, looked up): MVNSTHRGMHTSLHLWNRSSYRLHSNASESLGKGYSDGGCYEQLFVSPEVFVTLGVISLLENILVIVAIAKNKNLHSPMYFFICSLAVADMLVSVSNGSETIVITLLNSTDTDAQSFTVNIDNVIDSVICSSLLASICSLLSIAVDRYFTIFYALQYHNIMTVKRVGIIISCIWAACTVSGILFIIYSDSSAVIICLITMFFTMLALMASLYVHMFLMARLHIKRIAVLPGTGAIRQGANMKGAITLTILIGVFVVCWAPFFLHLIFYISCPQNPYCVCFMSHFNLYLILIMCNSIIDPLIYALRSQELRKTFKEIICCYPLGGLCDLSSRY
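Assay system: U2OS-MC4R stable cell line; Also added: Melanotan II; Technique: Eu-cAMP/anti-cAMP TR-FRET, emission 671 nm; Times: 30-min compound, 1-h challenge, 1-h detection, room temperature.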
ABHD5-PLIN5 inh: inhibitors of human ABHD5-perilipin-5 interaction | inhibition, % at 4 µM | Q00G26+Q8WTS1 | Split G. princeps luciferase complementation, luminescence, 4 h | actives 0.78% (n = 360,000);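 active = inhibition above the mean inhibition across every tested compound plus 3 SD, cut at about 22% in these data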;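 note: 0% = DMSO only wells and the 100% control is not disclosed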
PfGluPho inh: PfG6PD (Plasmodium falciparum) enzyme inhibition. AID 504690. inhibition, % at 20 µM. actives 0.78% (n = 350,000). PfGluPho enzyme, NADPH resazurin-diaphorase fluorescence;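 active = inhibition reaching at least a set limit at 20 µM in the primary screen, cut at about 59% in these data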;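 note: 0% = DMSO wells with substrate and 100% = DMSO wells lacking glucose-6-phosphate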
Beta2AR agonist: agonists of human beta-2 adrenergic receptor inducing internalization; P07550; Am2.2-beta2AR cells, FAP receptor internalization, flow cytometry; response, % (no concentration beside the values); actives 0.43% (n = 340,000); AID 504454;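 active = response above a set limit, near 3 SD of response in nonfluorescent compounds, cut at about 42% in these data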
MC4R ag barr: agonists of human melanocortin 4 receptor (MC4R) beta-arrestin; AID 540308; activation, % at 8.9 µM; U2OS MC4R beta-arrestin complementation, luminescence; percent of melanotan II response, DMSO zero; actives 0.98% (n = 360,000);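 active = activation above a per-plate cutoff, the mean activation of sample wells on that plate plus 3 SD, cut at about 8% in these data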
An asterisk follows results filed as active; . = not tested or not shown. Sampled rows, rich in hits. Any-hit rate of the full collection: about 3%.

SMILES | MC4R antag cAMP | ABHD5-PLIN5 inh | PfGluPho inh | Beta2AR agonist | MC4R ag barr
CCC(=O)Nc1ccc(Cl)c(NC(=S)NC(=O)c2cc3ccccc3o2)c1 | -7 | -8 | -4 | -4 | 8.2*
CC(C)c1cc(Cn2c3ccccc3c(=O)n2C(C)Cn2cc(COc3ccccc3)nn2)on1 (centres undefined) | . | 8 | . | . | .
CC(=O)Nc1ccc(CN2C(=O)C(Cc3ccccc3)ON=C2c2ncccc2C)cc1 (centres undefined) | 16 | -1 | . | . | 0
CC(C)C[C@H](NC(=O)c1nc[nH]c1C(=O)NCC(=O)OC(C)(C)C)C(=O)OCc1ccccc1 | 19 | 0 | 22 | 12 | 9.4*
CCCSc1nnc(CNS(=O)(=O)c2ccc(C)cc2)n1C | 6 | 22* | -11 | 3 | 1
Cn1c(/C=C/c2ccc(Br)cc2)nc2ccccc2c1=O | 26 | 9 | -3 | -4 | 9.0*
COCCn1c(C)cc(/C=C(\C#N)C(=O)OCC(=O)N(C)c2c(N)n(Cc3ccccc3)c(=O)[nH]c2=O)c1C | 10 | -3 | 5 | -3 | 0
O=C(C#Cc1ccccc1)c1ccc([N+](=O)[O-])cc1 | 23 | 6 | 25 | 69* | -4
O=C(COC(=O)CCc1c[nH]c2ccccc12)Nc1ccc([N+](=O)[O-])cc1 | 27 | 0 | 1 | -2 | 8.6*
CC(C)(C)[C@H]1COC(=O)CC/C=C\C[C@@H](CC(=O)N(CCO)Cc2ccccc2)C(=O)N1 | 8 | -10 | -7 | -1 | 0
O=C(N/N=C1\CCCc2c1[nH]c1ccc(Cl)cc21)c1ccncc1 | 1 | 12 | -5 | 45* | -2
COC(=O)C(=C/C=C/c1ccco1)C(=O)OC | 13 | 23* | 4 | 7 | 3
CC(C)COC(=O)NC1c2ccccc2Oc2ccccc21 | 12 | -3 | -12 | 4 | 10*
CCOc1ccc(N=C2NC(=O)/C(=C/C(=O)OC)S2)cc1 | 2 | 23* | -12 | 14 | 0
NC(=O)c1ccc(NC(=O)CSc2nnc(-c3cccnc3)n2Cc2ccco2)cc1 | 21 | 10 | 3 | -12 | -2
O=C(c1cc2ccccc2o1)N1CCN(S(=O)(=O)c2ccc(F)c(F)c2F)CC1 | 3 | -1 | -2 | 16 | 8.2*
Cc1[nH]c(C)c(S(=O)(=O)NCc2ccc(F)cc2)c1C(=O)N1CCCCC1 | 3 | 5 | 0 | 2 | -1
CCC(=O)OCCNc1cc(SCCC(=O)OC)c2nonc2c1[N+](=O)[O-] | 14 | -14 | 34 | 77* | 1
O=C(CSCC(=O)c1ccc([N+](=O)[O-])cc1)c1ccc([N+](=O)[O-])cc1 | . | -9 | . | . | .
Cn1nc(C(=O)Nc2nc3ccccc3[nH]2)c2ccccc2c1=O | 19 | 1 | 6 | 56* | 2
CCN(CC)C(=O)CSc1nc2c(sc(=S)n2-c2ccccc2)c(=O)n1-c1ccccc1OC | 3 | 7 | 9 | 16 | 0
COc1cc(C2NC(=S)NC(C)=C2C(=O)Nc2cc(C)cc(C)c2)ccc1O (centres undefined) | 8 | -4 | 10 | 1 | -1
CCOC(=O)COc1ccc(/C=C2\NC(=S)N(CC)C2=O)cc1 | 9 | 1 | -12 | 66* | -1
COc1ccc(F)cc1-c1cc(NC=O)c2ncc(-c3cccc(C(=O)N(C)C)c3)n2c1 | -20 | 13 | . | . | 7
CC(=O)Nc1ccc(NC(=O)COC(=O)C2CCCCC2)cc1 | 5 | -1 | -3 | 4 | -2
SMILES | MC4R antag cAMP | ABHD5-PLIN5 inh | PfGluPho inh | Beta2AR agonist | MC4R ag barr
CCOc1ccccc1NC(=O)Cn1cnc2c(cnn2-c2ccc(C)c(C)c2)c1=O | 8 | -1 | 7 | -3 | -1
COc1ccc(NC(=O)c2c(N)no[n+]2[O-])cc1 | 25 | -1 | 1 | 4 | -2
CC(C)(C)S(=O)N1Cc2cc(C(=O)N3CCc4ccccc4C3)nc(-c3cccc(-c4ccncc4)c3)c2[C@H]1CCO (some centres undefined) | . | -2 | . | . | .
COc1ccc(CN(C)C(=O)c2cc(S(=O)(=O)N3CCCCCC3)ccc2OC)cc1OC | 4 | 11 | -10 | 3 | 1
CN1CSC2=C(C#N)C(c3cccc(OCc4ccccc4)c3)CC(=O)N2C1 (centres undefined) | -4 | -28 | 92* | -4 | -1
S=c1nc(NCCc2ccccc2Cl)c2ccccc2[nH]1 | -2 | -6 | -1 | -13 | 12*
